The results in this text go back to ChEMBL document CHEMBL4261642, “Design, synthesis, and ex vivo evaluation of a selective inhibitor for retinaldehyde dehydrogenase enzymes” (Bioorg Med Chem, 2018).

Assay [1] concerns the target T1, Retinal dehydrogenase 2 (Gallus gallus) (UniProt O93344).
T1 sequence (whole entry): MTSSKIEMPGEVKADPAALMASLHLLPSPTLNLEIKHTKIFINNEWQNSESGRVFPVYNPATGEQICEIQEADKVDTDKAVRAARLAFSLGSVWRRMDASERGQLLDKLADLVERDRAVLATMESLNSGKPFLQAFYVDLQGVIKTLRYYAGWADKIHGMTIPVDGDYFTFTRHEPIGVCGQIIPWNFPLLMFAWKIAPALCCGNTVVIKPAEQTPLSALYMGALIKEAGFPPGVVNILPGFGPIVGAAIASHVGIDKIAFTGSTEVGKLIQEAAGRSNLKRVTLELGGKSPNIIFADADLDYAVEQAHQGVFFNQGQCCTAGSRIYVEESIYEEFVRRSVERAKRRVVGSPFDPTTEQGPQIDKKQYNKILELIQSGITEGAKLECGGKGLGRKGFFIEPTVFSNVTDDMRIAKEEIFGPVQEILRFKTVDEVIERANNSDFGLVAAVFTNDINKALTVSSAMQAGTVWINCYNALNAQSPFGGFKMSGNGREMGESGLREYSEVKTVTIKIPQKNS
The assay can be described thus: Inhibition of chick RALDH2 expressed in doxycycline-inducible HEK293 cells assessed as inhibition of ATRA synthesis at 1 uM after 24 hrs in presence of […]. Type of assay: cell-based.

Assay [2] has as its target T2, Retinal dehydrogenase 2 (Homo sapiens, UniProt O94788).
T2 sequence (O94788 whole entry): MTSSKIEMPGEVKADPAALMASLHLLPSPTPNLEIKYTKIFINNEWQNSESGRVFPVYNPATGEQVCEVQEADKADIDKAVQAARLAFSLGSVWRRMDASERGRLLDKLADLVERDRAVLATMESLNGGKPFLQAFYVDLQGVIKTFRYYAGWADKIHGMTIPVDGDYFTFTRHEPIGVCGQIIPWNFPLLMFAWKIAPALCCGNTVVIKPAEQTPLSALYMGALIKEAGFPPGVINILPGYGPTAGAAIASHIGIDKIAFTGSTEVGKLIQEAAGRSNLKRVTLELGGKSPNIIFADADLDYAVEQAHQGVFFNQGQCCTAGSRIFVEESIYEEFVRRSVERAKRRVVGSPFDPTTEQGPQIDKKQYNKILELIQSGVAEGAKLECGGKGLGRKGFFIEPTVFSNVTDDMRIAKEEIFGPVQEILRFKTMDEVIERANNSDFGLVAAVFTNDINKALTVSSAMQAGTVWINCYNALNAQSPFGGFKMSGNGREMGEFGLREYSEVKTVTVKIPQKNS
The assay can be described thus: Inhibition of N-terminal His6-tagged recombinant human RALDH2 using RAL as substrate preincubated for 20 mins followed by substrate addition and measured after 30 mins in presence of NADH by fluorescence assay. In outline:
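Purified His-tagged recombinant enzyme in dialysis buffer with 2 mM DTT. Amounts were chick RALDH1 2 μg (0.358 μM), chick RALDH2 0.5 μg (0.091 μM), chick RALDH3 2 μg (0.355 μM) and human RALDH2 1 μg (0.176 μM). Enzyme pre-incubated 20 min at 37°C with 0–10 μM inhibitor in DMSO. Reaction started with final 4 mM NAD+ in pyrophosphate pH 8.2 buffer plus 250 μM retinaldehyde, 30 min at 37°C. NADH read fluorimetrically (Ex/Em 540/590) against a standard curve. Triplicates, 3–5 experiments.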

In assay [3] the target is T3, Retinal dehydrogenase 2 (Gallus gallus, UniProt O93344).
T3 sequence (O93344 whole entry): T1 sequence (whole entry)
The assay can be described thus: Inhibition of N-terminal His6-tagged recombinant chick RALDH2 expressed in Escherichia coli BL21(DE3) cells using RAL as substrate measured after 30 mins in presence of NADH by Morrison's plot analysis. In outline: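 Ki obtained by fitting the Morrison tight-binding equation to the 20-min pre-incubation retinaldehyde/NADH fluorescence inhibition data. Inputs were enzyme concentration (RALDH1 0.358, RALDH2 0.091, RALDH3 0.355, hRALDH2 0.176 μM), substrate concentration and Km. Triplicates from 3–5 independent experiments.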

Assay [4] addresses T3, Retinal dehydrogenase 2. The assay can be described thus: Inhibition of chick RALDH2 expressed in doxycycline-inducible HEK293 cells assessed as inhibition of ATRA synthesis after 24 hrs in presence of […]. Type of assay: cell-based.
The target in assay [5] is T1, Retinal dehydrogenase 2 (Gallus gallus). The assay can be described thus: Inhibition of N-terminal His6-tagged recombinant chick RALDH2 expressed in Escherichia coli BL21(DE3) cells at 250 nM using RAL as substrate assessed as enzyme recovery preincubated with compound and 250 uM NAD+ up to 80 mins and measured after 30 mins in presence of NAD+ by fluorescence assay. More on the design: scale not given: the % may be the effect or the level left. Summed up:
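Chick RALDH2 (91 nM) pre-incubated with 250 nM inhibitor for 0–80 min at 37°C, alone or with 250 μM retinaldehyde or 250 μM NAD+. Reaction then started with the missing substrate and/or cofactor (250 μM retinaldehyde, 4 mM NAD), 30 min at 37°C. Fluorimetric NADH; % activity remaining. Triplicates.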

Assay [6] concerns the target T4, Aldehyde dehydrogenase, mitochondrial (Homo sapiens, UniProt P05091).
T4 sequence (P05091 whole entry): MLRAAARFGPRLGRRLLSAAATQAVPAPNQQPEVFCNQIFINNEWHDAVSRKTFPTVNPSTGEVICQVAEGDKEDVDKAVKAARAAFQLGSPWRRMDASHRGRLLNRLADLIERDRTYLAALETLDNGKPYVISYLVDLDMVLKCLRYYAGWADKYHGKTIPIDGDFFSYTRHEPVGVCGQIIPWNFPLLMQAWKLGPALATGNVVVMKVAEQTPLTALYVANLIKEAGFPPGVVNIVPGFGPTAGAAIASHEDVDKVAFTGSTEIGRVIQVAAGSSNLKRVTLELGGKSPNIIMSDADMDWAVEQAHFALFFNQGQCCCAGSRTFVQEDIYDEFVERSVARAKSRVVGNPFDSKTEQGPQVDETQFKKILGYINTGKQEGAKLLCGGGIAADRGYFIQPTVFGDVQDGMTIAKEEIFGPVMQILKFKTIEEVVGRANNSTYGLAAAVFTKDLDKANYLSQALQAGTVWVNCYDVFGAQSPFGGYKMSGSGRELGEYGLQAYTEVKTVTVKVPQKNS
The assay can be described thus: Inhibition of N-terminal His6-tagged recombinant human mitochondrial ALDH2 using propionaldehyde as substrate measured after 30 mins in presence of NADH by Morrison's plot analysis.

Assay [7] addresses T1, Retinal dehydrogenase 2 (Gallus gallus). The assay can be described thus: Inhibition of chick RALDH2 expressed in doxycycline-inducible HEK293 cells assessed as inhibition of ATRA synthesis at 2 uM after 24 hrs in presence of ATRA and NAD+. The assay is classed as cell-based.
Assay [8] has the same target. The assay can be described thus: Inhibition of N-terminal His6-tagged recombinant chick RALDH2 expressed in Escherichia coli BL21(DE3) cells up to 500 nM using RAL as substrate assessed as rate of inactivation preincubated up to 40 mins followed by substrate addition and measured after 30 mins in presence of NADH by fluorescence assay. Summed up: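 Chick RALDH2 pre-incubated 10, 20 and 40 min with 0–500 nM inhibitor, then assayed with retinaldehyde/NAD+ by fluorimetric NADH. kobs taken from linear regression of log % activity remaining versus pre-incubation time. KI and kinact obtained by nonlinear regression of kobs versus inhibitor concentration.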

The term inhibition denotes the percentage by which the read-out fell short of the control. For orientation: IC50 means the midpoint of a concentration-inhibition curve. Broadly, the Ki is the dissociation constant of the complex between target and ligand, obtained from inhibition or displacement. In the case of `CC1=C(/C=C/C(C)=C/C=C/C(C)=C/C(=O)C(Cl)Cl)C(C)(C)CCC1`, the figures for the inhibition in assay [1] and in assay [7] were 92% and 93%, respectively. The IC50 worked out at 191 nM on Retinal dehydrogenase 2 [2] and 187 nM on Retinal dehydrogenase 2 [4]. Besides, the results for the Ki (at Retinal dehydrogenase 2 [3]; in assay [6]) were 5.1 nM and “Not Active”, respectively. Further, in assay [5], the Activity fell in the range of 52 to 65%. In assay [8], the kobs was in the range of 2.8e-05 to 0.012 min⁻¹.
